Values belong to the molecule of their own block, whether it stands above or below them.
Assays:
[1] = Oral bioavailability in cynomolgus monkey at 2 mg/kg; type: ADME, organism-based, Macaca fascicularis; conditions: in vivo
Outline: (§1)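 Compounds were dosed as fumarate salts in separate intravenous and oral arms. Oral AUC(0–t), IV half-life, IV clearance, Vss and oral bioavailability (F) were derived from the plasma levels.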

[2] = Half life in dog at 0.5 mg/kg, iv; type: ADME, organism-based, Canis lupus familiaris; set-up: dose 0.5 mg/kg, route intravenous; conditions: in vivo; outline: as §1
[3] = Half life in cynomolgus monkey at 1 mg/kg, iv; type: ADME, organism-based, Macaca fascicularis; set-up: dose 1 mg/kg, route intravenous; conditions: in vivo; outline: as §1
[4] = Volume of distribution at steady state in cynomolgus monkey at 1 mg/kg, iv and 2 mg/kg, po; type: ADME, organism-based, Macaca fascicularis; conditions: in vivo, read-out: Vdss; outline: as §1
[5] = AUC (0 to t) in cynomolgus monkey at 2 mg/kg, po; type: ADME, organism-based, Macaca fascicularis; set-up: dose 2 mg/kg, route oral; conditions: plasma; outline: as §1
[6] = Clearance in rat at 2 mg/kg, iv; type: ADME, organism-based; set-up: dose 2 mg/kg, route intravenous; conditions: in vivo; outline: as §1
[7] = Volume of distribution at steady state in dog at 0.5 mg/kg, iv and 1 mg/kg, po; type: ADME, organism-based, Canis lupus familiaris; conditions: in vivo, read-out: Vdss; outline: as §1
[8] = Clearance in cynomolgus monkey at 1 mg/kg, iv; type: ADME, organism-based, Macaca fascicularis; set-up: dose 1 mg/kg, route intravenous; conditions: in vivo; outline: as §1
[9] = Oral bioavailability in dog at 1 mg/kg; type: ADME, organism-based, Canis lupus familiaris; conditions: in vivo; outline: as §1
[10] = Half life in rat at 2 mg/kg, iv; type: ADME, organism-based; set-up: dose 2 mg/kg, route intravenous; conditions: in vivo; outline: as §1
[11] = Clearance in dog at 0.5 mg/kg, iv; type: ADME, organism-based, Canis lupus familiaris; set-up: dose 0.5 mg/kg, route intravenous; conditions: in vivo; outline: as §1
[12] = Volume of distribution at steady state in rat at 2 mg/kg, iv and 10 mg/kg, po; type: ADME, organism-based; conditions: in vivo, read-out: Vdss; outline: as §1
[13] = AUC (0 to t) in dog at 1 mg/kg, po; type: ADME, organism-based, Canis lupus familiaris; set-up: dose 1 mg/kg, route oral; conditions: plasma; outline: as §1
[14] = Volume of distribution at steady state in rat at 1.6 mg/kg, iv and 8.2 mg/kg, po; type: ADME, organism-based; conditions: in vivo, read-out: Vdss; outline: as §1
[15] = Oral bioavailability in rat at 8.2 mg/kg; type: ADME, organism-based; conditions: in vivo; outline: as §1
[16] = Half life in rat at 1.6 mg/kg, iv; type: ADME, organism-based; set-up: dose 1.6 mg/kg, route intravenous; conditions: in vivo; outline: as §1
[17] = Clearance in rat at 1.6 mg/kg, iv; type: ADME, organism-based; set-up: dose 1.6 mg/kg, route intravenous; conditions: in vivo; outline: as §1
[18] = AUC (0 to t) in rat at 8.2 mg/kg, po; type: ADME, organism-based; set-up: dose 8.2 mg/kg, route oral; conditions: plasma; outline: as §1
L5178Y [19] = experiment: Genotoxicity against TK-negative mouse L5178Y cells; type: toxicity, cell-based
L5178Y [20] = experiment: Genotoxicity against TK-positive mouse L5178Y cells; type: toxicity, cell-based
Renin [21] = target: T1, Renin (Homo sapiens, UniProt P00797); experiment: Inhibition of renin in human plasma assessed as formation of angiotensin1 product after 90 mins by competitive radioimmunoassay
T1 sequence (P00797 whole entry): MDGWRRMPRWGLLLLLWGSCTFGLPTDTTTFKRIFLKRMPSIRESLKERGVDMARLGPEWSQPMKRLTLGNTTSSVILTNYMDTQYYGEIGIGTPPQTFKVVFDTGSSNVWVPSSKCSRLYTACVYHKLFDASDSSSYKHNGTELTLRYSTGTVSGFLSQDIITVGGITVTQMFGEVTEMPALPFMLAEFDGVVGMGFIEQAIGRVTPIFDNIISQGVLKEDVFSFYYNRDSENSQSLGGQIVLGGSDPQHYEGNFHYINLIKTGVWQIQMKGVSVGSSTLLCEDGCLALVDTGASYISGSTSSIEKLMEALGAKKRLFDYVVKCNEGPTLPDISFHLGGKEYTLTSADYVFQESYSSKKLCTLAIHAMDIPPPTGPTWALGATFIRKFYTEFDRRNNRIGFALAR
Outline: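 IC50 for renin inhibition determined in the presence of human plasma; each value is the average of at least two replicates.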

[22] = Fraction unbound in cynomolgus monkey plasma; type: ADME, cell-free, Macaca fascicularis
Renin [23] = target: T1, Renin; experiment: Inhibition of human recombinant renin using H-Asp-Arg-Val-Tyr-Ile-His-Pro-Phe-His-Leu-Val-Ile-His-Asn-OH as substrate assessed as formation of angiotensin1 product after 2 hrs by competive radioimmunoassay
Outline: (§2)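 Purified recombinant human renin measured in buffer; each value is the average of at least two replicates.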

Salmonella typhimurium [24] = experiment: Mutagenicity against Salmonella typhimurium in the presence of S9-mix; type: toxicity, organism-based; conditions: salmonella enterica subsp. enterica serovar typhimurium
Renin [25] = target: T1, Renin; experiment: Inhibition of human recombinant renin using DABCYL-gamma-Abu-Ile-His-Pro-Phe-His-Leu-Val-Ile-His-Thr-EDANS as substrate for 60 mins by fluorimetry; outline: as §2
[26] = Fraction unbound in dog plasma; type: ADME, cell-free, Canis lupus familiaris
Salmonella typhimurium [27] = experiment: Mutagenicity against Salmonella typhimurium in the absence of S9-mix; type: toxicity, organism-based; conditions: salmonella enterica subsp. enterica serovar typhimurium
[28] = AUC (0 to t) in rat at 10 mg/kg, po; type: ADME, organism-based; set-up: dose 10 mg/kg, route oral; conditions: plasma; outline: as §1
[29] = Clearance in dog at 1 mg/kg, iv; type: ADME, organism-based, Canis lupus familiaris; set-up: dose 1 mg/kg, route intravenous; conditions: in vivo
[30] = Half life in dog at 1 mg/kg, iv; type: ADME, organism-based, Canis lupus familiaris; set-up: dose 1 mg/kg, route intravenous; conditions: in vivo
Cytochrome P450 3A4 = Cytochrome P450 3A4 (Homo sapiens, UniProt P08684); experiment: Inhibition of CYP3A4 using testosterone as substrate in human liver microsome for 20 mins by HPLC analysis; type: ADME, microsomes
Outline: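 CYP3A4 inhibition measured in human liver microsomes; IC50 is the average of at least two replicates.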

Chain of Cytochrome P450 3A4 (P08684 whole entry): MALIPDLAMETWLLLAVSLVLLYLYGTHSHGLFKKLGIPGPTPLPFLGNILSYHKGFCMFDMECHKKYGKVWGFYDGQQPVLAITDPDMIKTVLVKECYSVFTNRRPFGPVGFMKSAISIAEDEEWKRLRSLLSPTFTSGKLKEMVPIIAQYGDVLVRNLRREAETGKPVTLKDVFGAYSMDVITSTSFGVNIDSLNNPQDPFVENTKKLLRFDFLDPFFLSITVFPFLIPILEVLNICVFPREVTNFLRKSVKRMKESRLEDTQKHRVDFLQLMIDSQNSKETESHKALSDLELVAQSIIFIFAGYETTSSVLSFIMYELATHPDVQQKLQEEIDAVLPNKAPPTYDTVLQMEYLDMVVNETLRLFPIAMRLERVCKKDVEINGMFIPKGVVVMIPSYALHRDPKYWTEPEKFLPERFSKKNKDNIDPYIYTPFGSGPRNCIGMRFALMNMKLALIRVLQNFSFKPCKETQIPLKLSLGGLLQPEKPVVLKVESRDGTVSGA

SMILES: CN[C@H](CNC(=O)N1CCC[C@@H]([C@@H](OCCNC(=O)OC)c2cccc(Cl)c2)C1)C[C@H]1CCCOC1.O=C(O)/C=C/C(=O)O
bioavailability [1]: 18%
half-life [2]: 9.9 h
half-life [3]: 12.3 h
Vd [4]: 4.7 L/kg
AUC(0-t) [5]: 404 ng·h/mL
clearance [6]: 128 mL/min/kg
Vd [7]: 4 L/kg
clearance [8]: 29.6 mL/min/kg
bioavailability [9]: 41%
half-life [10]: 7.3 h
clearance [11]: 12.9 mL/min/kg
Vd [12]: 38 L/kg
AUC(0-t) [13]: 484 ng·h/mL

SMILES: COCCCOc1cc(C[C@@H](C[C@H](N)[C@@H](O)C[C@H](C(=O)NCC(C)(C)C(N)=O)C(C)C)C(C)C)ccc1OC.COCCCOc1cc(C[C@@H](C[C@H](N)[C@@H](O)C[C@H](C(=O)NCC(C)(C)C(N)=O)C(C)C)C(C)C)ccc1OC.O=C(O)/C=C/C(=O)O [ALISKIREN FUMARATE]
bioavailability [1]: 1.4%
half-life [3]: 14.7 h
AUC(0-t) [28]: 21 ng·h/mL
clearance [29]: 11 mL/min/kg
clearance [8]: 2.5 mL/min/kg
half-life [30]: 16.3 h
bioavailability [9]: 11%
half-life [10]: 39.6 h
AUC(0-t) [13]: 149 ng·h/mL

SMILES: COCCCC[C@@](O)(c1cccc(Cl)c1F)[C@@H]1CCCN(C(=O)NC[C@@H](N)CC2CCCCC2)C1
IC50 (Renin [21]): 69 nM
IC50 (Cytochrome P450 3A4): 2910 nM
IC50 (Renin [23]): 0.27 nM
IC50 (Renin [25]): 2.2 nM

SMILES: CNC[C@H](CC1CCCCC1)NC(=O)N1CCC[C@@H]([C@@H](OCCNC(=O)OC)c2cccc(Cl)c2)C1
IC50 (Cytochrome P450 3A4): 4600 nM

SMILES: CNC[C@H](C[C@@H]1CCCOC1)NC(=O)N1CCC[C@@H]([C@@H](OCCNC(=O)OC)c2cccc(Cl)c2)C1
IC50 (Renin [21]): 4.5 nM
IC50 (Renin [23]): 2.7 nM
IC50 (Renin [25]): 5.5 nM

Continued, in another order:

Vd [14]: 16 L/kg
bioavailability [15]: 5.5%
half-life [16]: 15.9 h
clearance [17]: 30 mL/min/kg
AUC(0-t) [18]: 226 ng·h/mL
SMILES: CNC[C@H](CC1CCCCC1)NC(=O)N1CCC[C@@H]([C@@](O)(CCCCOC)c2cccc(Cl)c2F)C1.O=C(O)/C=C/C(=O)O

IC50 (Renin [21]): 1.1 nM
fraction unbound [22]: 0.29
IC50 (Renin [23]): 0.3 nM
IC50 (Renin [25]): 0.47 nM
fraction unbound [26]: 0.22
SMILES: CN[C@H](CNC(=O)N1CCC[C@@H]([C@@H](OCCNC(=O)OC)c2cccc(Cl)c2)C1)C[C@H]1CCCOC1 [VTP-27999]
Activity (L5178Y [19]): Non-toxic
Activity (L5178Y [20]): Non-toxic
Activity (Salmonella typhimurium [24]): Non-toxic
Activity (Salmonella typhimurium [27]): Non-toxic
